Measured values from ChEMBL document CHEMBL4732208, “Discovery of novel N-alkylcytidines as promising antimicrobial agents” (Eur J Med Chem, 2021).
Values after ≈ are worked out from the molar mass of the structure shown. Active and inactive are the calls of the source. The calls are words filed in the database; no cut-off is given here.

Experiments:
[1] = test system: Leuconostoc mesenteroides; assay: Antibacterial activity against Leuconostoc mesenteroides VKPM B-4177; type: functional
Method in brief: (§1)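 Strains grown in modified Gause's nutrient medium N 2, inoculum 10⁶ cells/ml. Test compound dissolved in 50% aqueous methanol, added at ten volume percent of the medium. Growth controls: medium without additions, medium with solvent mixture, and clinical antibiotics (amikacin, ciprofloxacin, isoniazid, rifampicin, oxacillin, vancomycin).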

Bacillus subtilis = assay: Antibacterial activity against Bacillus subtilis ATCC 6633; type: functional; method in brief: as §1
[2] = test system: Mycolicibacterium smegmatis; assay: Antibacterial activity against Mycobacterium smegmatis mc2155; type: functional
Method in brief: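 Strains were grown in modified Gause's nutrient medium N 2 at 10⁶ cells/ml. The compound was dissolved in 50% aqueous methanol and added at 10 volume percent of the medium. Controls were untreated cultures, medium with the solvent mixture, and clinical antibiotics.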

[3] = test system: Mycolicibacterium smegmatis; assay: Antibacterial activity against Mycobacterium smegmatis VKPM Ac-1339; type: functional; method in brief: as §1
Staphylococcus aureus [4] = assay: Antibacterial activity against Staphylococcus aureus FDA 209 P; type: functional; method in brief: as §1
Staphylococcus aureus [5] = assay: Antibacterial activity against Staphylococcus aureus INA 00761; type: functional; method in brief: as §1
Micrococcus luteus = assay: Antibacterial activity against Micrococcus luteus NCTC 8340; type: functional; method in brief: as §1
[6] = Cytotoxicity against human A549 cells by MTT assay; type: cell-based
Method in brief: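 Adherent A549 cells passaged in DMEM with 10% fetal calf serum and 2 mM glutamine, at 37 °C, 5% CO2, 90% humidity. MTT test. CC50 is the concentration that inhibits culture growth by 50%.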

[7] = Acute toxicity in ip dosed mouse administered for 5 days and observed for 4 weeks; type: organism-based; conditions: in vivo
[8] = Subchronic toxicity in ip dosed mouse administered for 5 days and observed for 4 weeks; type: organism-based; conditions: in vivo
[9] = Subchronic toxicity in ip dosed mouse assessed as delayed effect administered for 5 days and observed for 4 weeks; type: organism-based; conditions: in vivo
Aspergillus versicolor [10] = assay: Antifungal activity against Aspergillus versicolor SRX7729174 STG-25G assessed as reduction in fungal growth at 3 mM measured upto 48 days by drop dilution assay relative to control; type: functional; conditions: time day <=48
Method in brief: (§2)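 Incubated up to 48 days at 26 °C. Colony diameters read every 3 days (days 6–48). Growth inhibition = (Dc−Dt)/Dc × 100 versus control. Inoculum 5 × 10⁵ CFU. Triplicate, repeated at least twice.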

[11] = Antifungal activity against Aspergillus-creber SRX7729180 STG-57 assessed as reduction in fungal growth at 3 mM measured upto 48 days by drop dilution assay relative to control; type: functional; conditions: time day <=48; method in brief: as §2
Aspergillus versicolor [12] = assay: Antifungal activity against Aspergillus versicolor SRX7729182 STG-25G assessed as reduction in fungal growth at 3 mM measured upto 48 days by drop dilution assay relative to control; type: functional; conditions: time day <=48; method in brief: as §2
Aspergillus [13] = assay: Antifungal activity against Aspergillus SRX7729186 STG-93W assessed as reduction in fungal growth at 3 mM measured upto 48 days by drop dilution assay relative to control; type: functional; conditions: time day <=48; method in brief: as §2
[14] = Antifungal activity against Aspergillus-amoenus SRX7729194 STG-106 assessed as reduction in fungal growth at 3 mM measured upto 48 days by drop dilution assay relative to control; type: functional; conditions: time day <=48; method in brief: as §2
[15] = Antifungal activity against Cladosporium-halotolerans SRX7729178 STG-52B assessed as reduction in fungal growth at 3 mM measured upto 48 days by drop dilution assay relative to control; type: functional; conditions: time day <=48; method in brief: as §2
[16] = Antifungal activity against Cladosporium-parahalotolerans SRX7729188 STG-93B assessed as reduction in fungal growth at 3 mM measured upto 48 days by drop dilution assay relative to control; type: functional; conditions: time day <=48; method in brief: as §2
[17] = Antifungal activity against Ulocladium chartarum SRX7729176 STG-36 assessed as reduction in fungal growth at 3 mM measured upto 48 days by drop dilution assay relative to control; type: functional; conditions: Alternaria chartarum, time day <=48; method in brief: as §2
[18] = test system: Simplicillium lamellicola; assay: Antifungal activity against Simplicillium lamellicola SRX772919 STG-96 assessed as reduction in fungal growth at 3 mM measured upto 48 days by drop dilution assay relative to control; type: functional; conditions: time day <=48; method in brief: as §2
[19] = Antifungal activity against Microascus-paisii SRX7729192 STG-103 assessed as reduction in fungal growth at 3 mM measured upto 48 days by drop dilution assay relative to control; type: functional; conditions: time day <=48; method in brief: as §2
Aspergillus versicolor [20] = assay: Antifungal activity against Aspergillus versicolor SRX7729174 STG-25G assessed as reduction in fungal growth at 0.1 to 3.5 mM measured for 24 days by drop dilution assay relative to control; type: functional; conditions: dose 0.1-3.5 mM, time 24.0 day
Method in brief: (§3)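 Drop-dilution method. Suspension plated on CDA with or without compound (screening range 0.1–3.5 mM); 5-fluorocytosine positive control. Incubated at 26 °C. Inhibition % = (Dc−Dt)/Dc × 100 from colony diameters; triplicate, repeated at least twice.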

Aspergillus creber = assay: Antifungal activity against Aspergillus-creber SRX7729180 STG-57 assessed as reduction in fungal growth at 0.1 to 3.5 mM measured for 24 days by drop dilution assay relative to control; type: functional; conditions: dose 0.1-3.5 mM, time 24.0 day; method in brief: as §3
Aspergillus versicolor [21] = assay: Antifungal activity against Aspergillus versicolor SRX7729182 STG-25G assessed as reduction in fungal growth at 0.1 to 3.5 mM measured for 24 days by drop dilution assay relative to control; type: functional; conditions: dose 0.1-3.5 mM, time 24.0 day; method in brief: as §3
Aspergillus [22] = assay: Antifungal activity against Aspergillus SRX7729186 STG-93W assessed as reduction in fungal growth at 0.1 to 3.5 mM measured for 24 days by drop dilution assay relative to control; type: functional; conditions: dose 0.1-3.5 mM, time 24.0 day; method in brief: as §3
Aspergillus amoenus = assay: Antifungal activity against Aspergillus-amoenus SRX7729194 STG-106 assessed as reduction in fungal growth at 0.1 to 3.5 mM measured for 24 days by drop dilution assay relative to control; type: functional; conditions: dose 0.1-3.5 mM, time 24.0 day; method in brief: as §3
[23] = test system: Cladosporium halotolerans; assay: Antifungal activity against Cladosporium-halotolerans SRX7729178 STG-52B assessed as reduction in fungal growth at 0.1 to 3.5 mM measured for 24 days by drop dilution assay relative to control; type: functional; conditions: dose 0.1-3.5 mM, time 24.0 day; method in brief: as §3
[24] = test system: Cladosporium parahalotolerans; assay: Antifungal activity against Cladosporium-parahalotolerans SRX7729188 STG-93B assessed as reduction in fungal growth at 0.1 to 3.5 mM measured for 24 days by drop dilution assay relative to control; type: functional; conditions: dose 0.1-3.5 mM, time 24.0 day; method in brief: as §3
Alternaria chartarum = assay: Antifungal activity against Ulocladium chartarum SRX7729176 STG-36 assessed as reduction in fungal growth at 0.1 to 3.5 mM measured for 24 days by drop dilution assay relative to control; type: functional; conditions: dose 0.1-3.5 mM, time 24.0 day; method in brief: as §3
[25] = test system: Simplicillium lamellicola; assay: Antifungal activity against Simplicilium-lamellicola SRX772919 STG-96 assessed as reduction in fungal growth at 0.1 to 3.5 mM measured for 24 days by drop dilution assay relative to control; type: functional; conditions: dose 0.1-3.5 mM, time 24.0 day; method in brief: as §3
Microascus paisii = assay: Antifungal activity against Microascus-paisii SRX7729192 STG-103 assessed as reduction in fungal growth at 0.1 to 3.5 mM measured for 24 days by drop dilution assay relative to control; type: functional; conditions: dose 0.1-3.5 mM, time 24.0 day; method in brief: as §3
[26] = Metabolic stability in human serum assessed as half life at 100 mM measured for 24 hrs by HPLC/TLC analysis; type: ADME, cell-free
[27] = Chemical stability of compound in pH 2.2 at 5 mg measured after 7 days by TLC analysis; type: physicochemical; conditions: pH 2.2, 168 h, time 7 day
Method in brief: (§4)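 Compound incubated at 37 °C in 0.2 M glycine/HCl (pH 2.2), 0.1 M potassium phosphate (pH 7.5) or 0.2 M glycine/NaOH (pH 9.0). Followed for 24 h and up to over a week.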

[28] = Chemical stability of compound in pH 7.5 at 5 mg measured after 7 days by TLC analysis; type: physicochemical; conditions: pH 7.5, 168 h, time 7 day; method in brief: as §4
[29] = Chemical stability of compound in pH 9 at 5 mg measured after 24 hrs by TLC analysis; type: physicochemical; conditions: pH 9, 24 h; method in brief: as §4
[30] = Aqueous solubility of compound; type: physicochemical; conditions: buffer

Row | Structure (SMILES) | MIC [1] [µM] | MIC (Bacillus subtilis) [µM] | MIC [2] [µM] | MIC [3] [µM] | MIC (Staphylococcus aureus [4]) [µM] | MIC (Staphylococcus aureus [5]) [µM] | MIC (Micrococcus luteus) [µM] | CC50 [6] [µM] | inhibition (Aspergillus versicolor [20]) | inhibition (Aspergillus creber) | inhibition (Aspergillus versicolor [21]) | inhibition (Aspergillus [22]) | inhibition (Aspergillus amoenus) | inhibition [23] | inhibition [24] | inhibition (Alternaria chartarum) | half-life [26] [h] | Stabilty [27] | Stabilty [28] | Stabilty [29] | other results
1 | CCCCCCCCCCCCNc1nc(=O)n([C@H]2C[C@H](O)[C@@H](CO)O2)cc1C | 24 (≈ 9.83 µg/mL) | 24 (≈ 9.83 µg/mL) | 24 (≈ 9.83 µg/mL) | 24 (≈ 9.83 µg/mL) | 48 (≈ 19.7 µg/mL) | 48 (≈ 19.7 µg/mL) | 24 (≈ 9.83 µg/mL) | 158 | Active | Active | Active | Active | Active | Active | Active | Active |  |  |  |  | LD50 at 672 h [7]: 270 mg/kg; LD50 at 672 h [8]: 215 mg/kg; LD50 at 672 h [9]: 200 mg/kg; inhibition at 3000 µM (Aspergillus versicolor [10]): 100%; inhibition at 3000 µM [11]: 100%; inhibition at 3000 µM (Aspergillus versicolor [12]): 100%; inhibition at 3000 µM (Aspergillus [13]): 100%; inhibition at 3000 µM [14]: 100%; inhibition at 3000 µM [15]: 100%; inhibition at 3000 µM [16]: 100%; inhibition at 3000 µM [17]: 100%; inhibition at 3000 µM [18]: 100%; inhibition at 3000 µM [19]: 100%; inhibition [25]: Active; inhibition (Microascus paisii): Active
2 | CCCCCCCCCCCCNc1nc(=O)n([C@H]2C[C@H](OC(=O)OCCOCCOCCO)[C@@H](CO)O2)cc1C | 68 (≈ 39.8 µg/mL) | 68 (≈ 39.8 µg/mL) | 68 (≈ 39.8 µg/mL) | 68 (≈ 39.8 µg/mL) | 50 (≈ 29.3 µg/mL) | 50 (≈ 29.3 µg/mL) | 50 (≈ 29.3 µg/mL) | 90 |  |  |  |  |  |  |  |  | ≥ 24 | Stable | Stable | Stable | solubility [30]: Soluble
3 | CCCCCCCCCCNc1nc(=O)n([C@H]2C[C@H](OC(=O)OCCOCCOCCO)[C@@H](CO)O2)cc1C | 90 (≈ 50.2 µg/mL) | 90 (≈ 50.2 µg/mL) | 54 (≈ 30.1 µg/mL) | 54 (≈ 30.1 µg/mL) | 54 (≈ 30.1 µg/mL) | 54 (≈ 30.1 µg/mL) | > 45 | 90 | inactive | inactive | inactive | inactive | inactive | inactive | inactive | inactive | ≥ 24 | Stable | Stable | Stable | solubility [30]: Soluble
